Experimental data taken from ChEMBL document CHEMBL3244233, “Synthesis and biological activities of some N6- and N9-carbamoyladenines and related ribonucleosides” (1977).
Active and inactive are the calls of the source. The calls are words filed in the database; no cut-off is given here.

Assays:
Format in all cases: functional
[1] = Growth inhibition of human Nc37 cells assessed as viable cells at 10^-4 M after 72 hrs relative to control; details: NC-37, 72 h, read-out: Activity
In short: (§1)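 Nc 37 cells come from a normal human buffy coat, RPMI 6410 from the buffy coat of a myeloblastic leukemia patient, and L1210 is mouse leukemia. Cells were grown in RPMI 1640 with 10% fetal calf serum and exposed to compound at 10^-4 M in medium containing 0.5% Me2SO for 72 h. Viable cell number is expressed as percent of 0.5% Me2SO controls and scored as ++ 30-60%, + 60-80%, ± 80-90%, NA 90-110%.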

[2] = Growth inhibition of human RPMI6410 cells assessed as viable cells at 10^-4 M after 72 hrs relative to control; details: RPMI 6410, 72 h, read-out: Activity; in short: as §1
L1210 [3] = assay: Growth inhibition of mouse L1210 cells assessed as viable cells at 10^-4 M after 72 hrs relative to control; details: L1210, 72 h, read-out: Activity; in short: as §1
L1210 [4] = assay: Growth inhibition of mouse L1210 cells at 10^-4 M after 72 hrs relative to control; details: L1210, 72 h, read-out: GI; in short: as §1
[5] = Growth inhibition of human RPMI6410 cells assessed as viable cells at 10^-5 M after 72 hrs relative to control; details: RPMI 6410, 72 h, read-out: Activity
L1210 [6] = assay: Antitumor activity against mouse L1210 cells allografted in mouse assessed as increase in life span of host
[7] = Growth inhibition of human Nc37 cells assessed as viable cells at 10^-5 M after 72 hrs relative to control; details: NC-37, 72 h, read-out: Activity
L1210 [8] = assay: Growth inhibition of mouse L1210 cells assessed as viable cells at 10^-5 M after 72 hrs relative to control; details: L1210, 72 h, read-out: Activity

SMILES	viability at 100 µM [1] [%]	viability at 100 µM [2] [%]	viability at 100 µM (L1210 [3]) [%]	inhibition of growth at 100 µM (L1210 [4]) [%]	viability at 10 µM [5] [%]	Activity (L1210 [6])	viability at 10 µM [7] [%]	viability at 10 µM (L1210 [8]) [%]
CC(=O)n1cnc2c(N)ncnc21	90	90	30					
O=C(O)CNC(=O)CNC(=O)Nc1ncnc2[nH]cnc12	90	90	90					
Cc1ccc(NC(=O)Nc2[nH]cnc3ncnc2-3)cc1	90	60	> 30					
C=CCNC(=O)Nc1ncnc2[nH]cnc12	60	60	60					
Nc1ncnc2c1ncn2C(=O)N[C@@H](Cc1ccccc1)C(=O)O	30	80	> 30	≥ 70				
COc1ccc(NC(=O)Nc2ncnc3c2ncn3C(=O)Nc2ccc(OC)cc2)cc1	90	90	30					
CC(=O)OC[C@H]1O[C@@H](n2cnc3c(NC(=O)Nc4ccc(Cl)cc4)ncnc32)[C@H](OC(C)=O)[C@@H]1OC(C)=O	30	30	> 30					
CC(C)(C)NC(=O)n1cnc2c(N)ncnc21	60	60	> 30	≥ 70				
CCCC(=O)n1cnc2c(N)ncnc21	90	60	60					
CCOC(=O)CNC(=O)N(C)c1ncnc2c1ncn2C(=O)NCC(=O)OCC	90	90	60					
CCCCCCCC(=O)n1cnc2c(N)ncnc21	60	60	30					
CNc1ncnc2c1ncn2C(=O)NC(C)(C)C	60	60	60					
CNC(=S)Nc1ncnc2[nH]cnc12	60	60	60					
CCCCNC(=O)Nc1ncnc2c1ncn2C(=O)NCCCC	90	60	30					
CCOC(=O)CNC(=O)n1cnc2c(N)ncnc21	60	60	30					
Cc1ccccc1NC(=O)Nc1ncnc2c1ncn2C(=O)Nc1ccccc1C	60	90	60					
Nc1ncnc2c1ncn2C(=O)NC1CCCCC1	30	30	> 30	≥ 70				
CCCCNC(=S)Nc1ncnc2[nH]cnc12	30	60	30					
CCCCNC(=O)Nc1ncnc2[nH]cnc12	60	60	30					
O=C(Nc1ncnc2[nH]cnc12)NC1CCCCC1	60	60	60					
CNC(=O)n1cnc2c(N)ncnc21	30	30	30	≥ 70	60	inactive	60	
CC(=O)OC[C@H]1O[C@@H](n2cnc3c(NC(=O)Nc4ccccc4Cl)ncnc32)[C@H](OC(C)=O)[C@@H]1OC(C)=O	30	30	> 30					
CNC(=O)n1cnc2c(NC)ncnc21	30	60	90					
C=CCNC(=O)n1cnc2c(N)ncnc21	30	60	> 30	≥ 70				
CC(C)C(NC(=O)n1cnc2c(N)ncnc21)C(=O)OCc1ccccc1 (centres undefined)	60	30	30					
O=C(Nc1ccccc1F)Nc1ncnc2c1ncn2[C@@H]1O[C@H](CO)[C@@H](O)[C@H]1O	60	30	30					
Nc1ncnc2c1ncn2C(=O)Nc1ccccc1F	90	60	60					

SMILES	viability at 100 µM [1] [%]	viability at 100 µM [2] [%]	viability at 100 µM (L1210 [3]) [%]	inhibition of growth at 100 µM (L1210 [4]) [%]	viability at 10 µM [5] [%]	Activity (L1210 [6])	viability at 10 µM [7] [%]	viability at 10 µM (L1210 [8]) [%]
CC(C)(C)NC(=O)n1cnc2c(NC(=O)Nc3ccccc3F)ncnc21	60	60	> 30					
O=C(NCCc1ccccc1Cl)Nc1ncnc2[nH]cnc12	30	60	60					
CC(OCc1ccccc1)C(NC(=O)n1cnc2c(N)ncnc21)C(=O)OCc1ccccc1 (centres undefined)	60	60	> 30	≥ 70				
CCCCNC(=S)n1cnc2c(N)ncnc21	60	60	60					
O=C(Nc1ccccc1)Nc1ncnc2c1ncn2C(=O)Nc1ccccc1	60	80	30					
CNC(=O)N(C)c1ncnc2c1ncn2C(=O)NC	30	60	30					
O=C(Nc1ccc(F)cc1)Nc1ncnc2[nH]cnc12	90	90	30					
CN(C(=O)Nc1ccccc1)c1ncnc2c1ncn2C(=O)Nc1ccccc1	90	60	30					
CNC(=O)Nc1ncnc2c1ncn2C(=O)Nc1ccccc1	90	90	30					
Nc1ncnc2c1ncn2C(=O)NCC(=O)OCc1ccccc1	60	80	> 30	≥ 70				
CC(C)(C)CNC(=O)Nc1ncnc2c1ncn2[C@@H]1O[C@H](CO)[C@@H](O)[C@H]1O	90	90	80					
O=C(Nc1cccc2ccccc12)Nc1ncnc2c1ncn2C(=O)Nc1cccc2ccccc12	30	30	> 30			inactive		
CNC(=O)Nc1ncnc2c1ncn2C(=O)NC	90	80	80					
COc1ccc(NC(=O)Nc2ncnc3c2ncn3C(=O)NC(C)(C)C)cc1	90	80	80					
O=C(Nc1ccccc1)Nc1ncnc2[nH]cnc12	60	80	60					
O=C(Nc1ccccc1C(F)(F)F)Nc1ncnc2[nH]cnc12	30	90						
O=C(Nc1ccc(Br)cc1)Nc1ncnc2c1ncn2C(=O)Nc1ccc(Br)cc1	60							
CCCCNC(=O)n1cnc2c(N)ncnc21	30	30	> 30	≥ 70				
Nc1ncnc2c1ncn2C(=O)Nc1ccccc1	90	60	30					
O=C(NCCc1ccccc1Cl)Nc1ncnc2c1ncn2[C@@H]1O[C@H](CO)[C@@H](O)[C@H]1O	60							
CCOC(=O)n1cnc2c(NC)ncnc21	30	30	90					
CNC(=S)n1cnc2c(N)ncnc21				≥ 70	30	inactive	30	> 30
O=C(Nc1ccc(Cl)cc1)Nc1ncnc2c1ncn2[C@@H]1O[C@H](CO)[C@@H](O)[C@H]1O	30	30	> 30			inactive		
CN(C(=O)Nc1ccccc1Cl)c1ncnc2c1ncn2C(=O)Nc1ccccc1Cl	90	60	30					
CC(C)(C)NC(=O)Nc1ncnc2[nH]cnc12	60	60	60					
Nc1ncnc2c1ncn2C(=O)NC(Cc1ccccc1)C(=O)OCc1ccccc1 (centres undefined)	60	90	30					
